{
  "source": "ChEMBL document CHEMBL3779808",
  "about": "“Design, synthesis and biological evaluation of 5-amino-4-(1H-benzoimidazol-2-yl)-phenyl-1,2-dihydro-pyrrol-3-ones as inhibitors of protein kinase FGFR1” (Bioorg Med Chem, 2016)",
  "key": {"[1]": {"biological_target": "T1, Fibroblast growth factor receptor 1 (Homo sapiens, UniProt P11362)", "test": "Inhibition of N-terminal GST-tagged recombinant human FGFR1 (456 to 765 residues) expressed in baculovirus infected insect Sf21 cells after 25 mins using KKKSPGEYVNIEFG peptide substrate by scintillation counting analysis"}, "[2]": {"test": "Cytotoxicity against human KG1 cells assessed as cell viability after 72 hrs by MTT assay", "details": "KG-1, 72 h"}, "HEK293": {"system": "HEK293", "test": "Cytotoxicity against HEK293 cells assessed as cell viability after 72 hrs by MTT assay", "details": "Homo sapiens, HEK293, 72 h"}, "[3]": {"biological_target": "T1, Fibroblast growth factor receptor 1", "test": "Inhibition of N-terminal GST-tagged recombinant human FGFR1 (456 to 765 residues) expressed in baculovirus infected insect Sf21 cells assessed as residual activity at 10 uM", "procedure,_shortened": "(§1)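 This is a seven-kinase selectivity panel run according to the enzyme supplier's (Millipore) protocols. The reaction mixture contained 100 µM ATP. Activity is reported as residual activity.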"}, "[4]": {"biological_target": "Angiopoietin-1 receptor (Homo sapiens) (UniProt Q02763)", "sequence (Q02763 whole entry, the tested form may be a part)": "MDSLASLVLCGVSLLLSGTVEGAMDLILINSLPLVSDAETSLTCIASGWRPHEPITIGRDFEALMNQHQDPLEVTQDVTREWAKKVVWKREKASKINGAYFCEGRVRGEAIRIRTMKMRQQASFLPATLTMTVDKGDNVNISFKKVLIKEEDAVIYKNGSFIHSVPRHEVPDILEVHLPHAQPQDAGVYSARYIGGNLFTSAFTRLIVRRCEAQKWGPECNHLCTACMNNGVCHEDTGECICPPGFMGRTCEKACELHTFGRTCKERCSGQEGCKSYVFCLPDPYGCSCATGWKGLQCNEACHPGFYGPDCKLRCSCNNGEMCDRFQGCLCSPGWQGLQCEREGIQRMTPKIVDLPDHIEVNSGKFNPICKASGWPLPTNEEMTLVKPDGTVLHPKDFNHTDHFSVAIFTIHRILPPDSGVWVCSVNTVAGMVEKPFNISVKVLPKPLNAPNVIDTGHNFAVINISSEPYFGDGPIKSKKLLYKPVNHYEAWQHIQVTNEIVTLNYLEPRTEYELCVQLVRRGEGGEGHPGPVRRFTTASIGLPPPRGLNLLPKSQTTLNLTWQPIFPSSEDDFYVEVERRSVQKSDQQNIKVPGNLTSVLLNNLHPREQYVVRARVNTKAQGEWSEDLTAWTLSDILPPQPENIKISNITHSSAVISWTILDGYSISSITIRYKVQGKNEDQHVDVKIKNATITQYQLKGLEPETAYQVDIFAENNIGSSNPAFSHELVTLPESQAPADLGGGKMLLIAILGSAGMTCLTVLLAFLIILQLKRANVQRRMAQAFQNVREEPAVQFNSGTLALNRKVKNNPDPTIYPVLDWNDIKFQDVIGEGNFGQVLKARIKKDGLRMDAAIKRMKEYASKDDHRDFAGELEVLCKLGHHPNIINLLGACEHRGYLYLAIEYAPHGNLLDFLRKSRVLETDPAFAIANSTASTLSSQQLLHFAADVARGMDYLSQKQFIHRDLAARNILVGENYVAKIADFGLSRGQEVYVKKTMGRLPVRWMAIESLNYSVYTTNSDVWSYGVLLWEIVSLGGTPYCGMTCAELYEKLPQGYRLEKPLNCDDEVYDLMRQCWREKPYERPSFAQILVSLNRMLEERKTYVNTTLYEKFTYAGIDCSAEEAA", "test": "Inhibition of N-terminal His6-tagged recombinant human Tie2 residues 771-end expressed in baculovirus infected insect Sf21 cells assessed as residual activity at 10 uM", "procedure,_shortened": "as §1"}, "[5]": {"biological_target": "Hepatocyte growth factor receptor (Homo sapiens) (UniProt P08581)", "sequence (P08581 whole entry, the tested form may be a part)": "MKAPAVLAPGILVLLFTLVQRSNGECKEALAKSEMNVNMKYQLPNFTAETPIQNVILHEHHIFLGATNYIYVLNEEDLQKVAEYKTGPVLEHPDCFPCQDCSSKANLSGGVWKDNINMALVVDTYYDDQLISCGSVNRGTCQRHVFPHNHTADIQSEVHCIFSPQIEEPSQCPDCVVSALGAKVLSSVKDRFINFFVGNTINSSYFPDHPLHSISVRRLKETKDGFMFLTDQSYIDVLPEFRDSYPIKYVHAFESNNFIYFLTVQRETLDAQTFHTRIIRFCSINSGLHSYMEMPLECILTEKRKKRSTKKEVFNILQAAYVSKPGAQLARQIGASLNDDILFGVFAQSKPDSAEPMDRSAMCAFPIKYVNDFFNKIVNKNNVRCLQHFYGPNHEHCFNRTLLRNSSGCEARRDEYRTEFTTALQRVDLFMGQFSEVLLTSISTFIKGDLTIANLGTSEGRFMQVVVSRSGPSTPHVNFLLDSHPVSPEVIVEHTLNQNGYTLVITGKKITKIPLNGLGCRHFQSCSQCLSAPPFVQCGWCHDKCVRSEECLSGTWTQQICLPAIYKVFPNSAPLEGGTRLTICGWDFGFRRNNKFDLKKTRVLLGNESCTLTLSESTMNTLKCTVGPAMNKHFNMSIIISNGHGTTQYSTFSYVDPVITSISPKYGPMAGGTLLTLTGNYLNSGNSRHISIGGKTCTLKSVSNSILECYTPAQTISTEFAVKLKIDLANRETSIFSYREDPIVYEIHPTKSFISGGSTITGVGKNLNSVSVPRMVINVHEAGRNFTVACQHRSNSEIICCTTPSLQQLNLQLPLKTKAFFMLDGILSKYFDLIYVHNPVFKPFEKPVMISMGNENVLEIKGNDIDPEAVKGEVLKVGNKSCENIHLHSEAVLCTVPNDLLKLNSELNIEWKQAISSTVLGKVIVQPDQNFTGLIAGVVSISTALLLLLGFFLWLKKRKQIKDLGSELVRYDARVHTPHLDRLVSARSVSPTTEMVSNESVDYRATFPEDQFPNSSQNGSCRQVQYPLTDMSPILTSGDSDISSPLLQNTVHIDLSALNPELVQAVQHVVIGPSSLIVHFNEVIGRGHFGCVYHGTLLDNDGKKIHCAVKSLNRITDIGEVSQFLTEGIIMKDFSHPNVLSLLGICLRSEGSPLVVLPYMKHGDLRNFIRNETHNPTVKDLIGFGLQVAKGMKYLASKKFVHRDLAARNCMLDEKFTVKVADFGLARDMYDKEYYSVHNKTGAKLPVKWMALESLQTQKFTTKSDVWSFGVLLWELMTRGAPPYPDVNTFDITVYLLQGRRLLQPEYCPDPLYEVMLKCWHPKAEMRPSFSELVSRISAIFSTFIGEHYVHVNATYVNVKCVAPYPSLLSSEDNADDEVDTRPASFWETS", "test": "Inhibition of N-terminal His6-tagged recombinant human c-Met residues 974-end expressed in baculovirus infected insect Sf21 cells assessed as residual activity at 10 uM", "procedure,_shortened": "as §1"}, "[6]": {"biological_target": "T2, Aurora kinase A (Homo sapiens) (UniProt O14965)", "T2 sequence (whole entry)": "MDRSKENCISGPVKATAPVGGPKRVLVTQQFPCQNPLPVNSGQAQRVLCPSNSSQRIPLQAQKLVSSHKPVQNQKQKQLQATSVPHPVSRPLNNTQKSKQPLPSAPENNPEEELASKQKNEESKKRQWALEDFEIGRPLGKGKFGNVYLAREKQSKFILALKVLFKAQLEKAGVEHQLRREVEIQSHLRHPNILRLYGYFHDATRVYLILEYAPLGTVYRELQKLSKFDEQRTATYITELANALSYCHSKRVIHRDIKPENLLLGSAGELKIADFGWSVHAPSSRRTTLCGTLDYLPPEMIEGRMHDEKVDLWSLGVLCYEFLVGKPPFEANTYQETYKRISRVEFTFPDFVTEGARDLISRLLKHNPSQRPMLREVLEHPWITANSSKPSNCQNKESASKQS", "test": "Inhibition of N-terminal His6-tagged recombinant full length human Aurora A expressed in Sf21 cells assessed as residual activity at 10 uM", "procedure,_shortened": "as §1"}, "[7]": {"biological_target": "Mitogen-activated protein kinase 10 (Homo sapiens) (UniProt P53779)", "sequence (P53779 whole entry)": "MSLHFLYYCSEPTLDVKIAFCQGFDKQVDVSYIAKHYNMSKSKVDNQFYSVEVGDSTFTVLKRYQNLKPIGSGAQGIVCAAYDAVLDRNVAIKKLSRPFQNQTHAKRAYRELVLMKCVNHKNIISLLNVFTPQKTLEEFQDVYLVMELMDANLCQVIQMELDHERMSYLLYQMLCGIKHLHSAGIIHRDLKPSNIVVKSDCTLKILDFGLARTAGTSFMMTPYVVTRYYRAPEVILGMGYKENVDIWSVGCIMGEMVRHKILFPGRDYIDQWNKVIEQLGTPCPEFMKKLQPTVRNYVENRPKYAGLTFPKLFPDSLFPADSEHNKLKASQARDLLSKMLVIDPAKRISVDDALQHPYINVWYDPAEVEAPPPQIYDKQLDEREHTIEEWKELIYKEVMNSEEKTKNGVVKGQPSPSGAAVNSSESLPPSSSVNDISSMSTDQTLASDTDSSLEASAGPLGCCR", "test": "Inhibition of N-terminal His6 tagged recombinant full length human JNK3 expressed in Sf21 cells assessed as residual activity at 10 uM", "procedure,_shortened": "as §1"}, "[8]": {"biological_target": "Casein kinase 2 (Homo sapiens) (UniProt P67870+P68400+P19784+Q8NEV1)", "test": "Inhibition of recombinant full length human Casein Kinase 2 expressed in insect Sf21 cells assessed as residual activity at 10 uM", "procedure,_shortened": "as §1"}, "[9]": {"biological_target": "T3, Mitogen-activated protein kinase kinase kinase 5 (Homo sapiens) (UniProt Q99683)", "T3 sequence (whole entry)": "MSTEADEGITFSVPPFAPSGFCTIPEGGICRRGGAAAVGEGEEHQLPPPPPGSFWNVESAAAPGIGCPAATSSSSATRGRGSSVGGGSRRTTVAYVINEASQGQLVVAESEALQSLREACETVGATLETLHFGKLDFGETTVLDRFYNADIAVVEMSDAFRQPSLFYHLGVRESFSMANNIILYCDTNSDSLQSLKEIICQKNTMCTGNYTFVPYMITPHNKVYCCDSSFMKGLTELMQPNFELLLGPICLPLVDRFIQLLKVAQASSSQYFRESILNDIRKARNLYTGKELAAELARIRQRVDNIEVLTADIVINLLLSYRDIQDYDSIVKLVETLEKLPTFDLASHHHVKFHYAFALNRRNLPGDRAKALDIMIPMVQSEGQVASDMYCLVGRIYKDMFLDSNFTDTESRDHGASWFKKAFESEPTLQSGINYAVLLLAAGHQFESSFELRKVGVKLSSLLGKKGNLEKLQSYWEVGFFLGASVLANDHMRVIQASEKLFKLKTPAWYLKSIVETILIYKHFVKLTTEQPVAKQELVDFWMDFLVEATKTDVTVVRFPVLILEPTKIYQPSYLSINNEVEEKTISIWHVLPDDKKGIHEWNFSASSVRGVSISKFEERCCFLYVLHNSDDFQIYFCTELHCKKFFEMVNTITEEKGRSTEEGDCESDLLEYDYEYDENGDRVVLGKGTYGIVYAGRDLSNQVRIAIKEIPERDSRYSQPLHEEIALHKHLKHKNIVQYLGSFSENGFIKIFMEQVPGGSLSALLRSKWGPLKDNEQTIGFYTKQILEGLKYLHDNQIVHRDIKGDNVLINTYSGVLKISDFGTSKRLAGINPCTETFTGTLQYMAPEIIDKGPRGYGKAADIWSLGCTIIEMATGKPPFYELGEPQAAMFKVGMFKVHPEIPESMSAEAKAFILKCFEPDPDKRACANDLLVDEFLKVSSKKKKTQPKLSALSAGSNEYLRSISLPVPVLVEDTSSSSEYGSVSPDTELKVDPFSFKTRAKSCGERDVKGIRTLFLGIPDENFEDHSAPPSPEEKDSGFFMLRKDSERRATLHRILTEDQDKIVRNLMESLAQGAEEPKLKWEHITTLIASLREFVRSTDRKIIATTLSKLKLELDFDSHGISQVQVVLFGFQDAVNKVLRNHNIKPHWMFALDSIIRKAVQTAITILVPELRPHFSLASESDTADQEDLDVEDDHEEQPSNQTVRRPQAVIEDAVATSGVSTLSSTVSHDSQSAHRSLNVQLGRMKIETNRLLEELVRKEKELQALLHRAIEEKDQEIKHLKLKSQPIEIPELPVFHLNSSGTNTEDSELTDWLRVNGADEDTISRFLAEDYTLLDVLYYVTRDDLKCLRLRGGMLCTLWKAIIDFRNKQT", "test": "Inhibition of N-terminal GST/C-terminal His6-tagged recombinant human ASK1 (649 to 946 amino acids) expressed in Escherichia coli assessed as residual activity at 10 uM", "procedure,_shortened": "as §1"}},
  "note": "pIC50: −log10 of the molar value.",
  "data": [
    {"smiles": "NC1=C(c2nc3ccccc3[nH]2)C(=O)CN1c1ccccc1Cl", "values": [
      {"measurement": "pIC50", "setting": "[1]", "value": "< 4.52"}
    ]},
    {"smiles": "Cc1cccc(N2CC(=O)C(c3nc4ccccc4[nH]3)=C2N)c1", "values": [
      {"measurement": "pIC50", "setting": "[1]", "value": "< 4.52"}
    ]},
    {"smiles": "COc1ccc(Cl)cc1N1CC(=O)C(c2nc3ccccc3[nH]2)=C1N", "values": [
      {"measurement": "pIC50", "setting": "[2]", "value": "< 4.30"},
      {"measurement": "pIC50", "setting": "HEK293", "value": "< 4.30"}
    ]},
    {"smiles": "NC1=C(c2nc3ccccc3[nH]2)C(=O)CN1c1cccc(O)c1", "values": [
      {"measurement": "pIC50", "setting": "[1]", "value": 6.49},
      {"measurement": "pIC50", "setting": "[2]", "value": 5.03},
      {"measurement": "pIC50", "setting": "HEK293", "value": "< 4.30"},
      {"measurement": "Activity", "setting": "[3]", "value": 2.1, "unit": "%"},
      {"measurement": "Activity", "setting": "[4]", "value": 84.7, "unit": "%"},
      {"measurement": "Activity", "setting": "[5]", "value": 128, "unit": "%"},
      {"measurement": "Activity", "setting": "[6]", "value": 85.8, "unit": "%"},
      {"measurement": "Activity", "setting": "[7]", "value": 118, "unit": "%"},
      {"measurement": "Activity", "setting": "[8]", "value": 81.4, "unit": "%"},
      {"measurement": "Activity", "setting": "[9]", "value": 95.7, "unit": "%"}
    ]},
    {"smiles": "Cc1ccc(N2CC(=O)C(c3nc4ccccc4[nH]3)=C2N)cc1", "values": [
      {"measurement": "pIC50", "setting": "[1]", "value": "< 4.52"}
    ]},
    {"smiles": "NC1=C(c2nc3ccccc3[nH]2)C(=O)CN1c1ccccc1F", "values": [
      {"measurement": "pIC50", "setting": "[1]", "value": "< 4.52"}
    ]},
    {"smiles": "CCOc1ccccc1N1CC(=O)C(c2nc3ccccc3[nH]2)=C1N", "values": [
      {"measurement": "pIC50", "setting": "[1]", "value": "< 4.52"}
    ]},
    {"smiles": "COc1ccc(N2CC(=O)C(c3nc4ccccc4[nH]3)=C2N)c(OC)c1", "values": [
      {"measurement": "pIC50", "setting": "[1]", "value": "< 4.52"}
    ]},
    {"smiles": "NC1=C(c2nc3ccccc3[nH]2)C(=O)CN1c1ccccc1", "values": [
      {"measurement": "pIC50", "setting": "[1]", "value": "< 4.52"}
    ]},
    {"smiles": "Cc1ccc2nc(C3=C(N)N(c4cccc(O)c4)CC3=O)[nH]c2c1", "values": [
      {"measurement": "pIC50", "setting": "[1]", "value": 6.20},
      {"measurement": "pIC50", "setting": "[2]", "value": 5.25},
      {"measurement": "pIC50", "setting": "HEK293", "value": "< 4.30"},
      {"measurement": "Activity", "setting": "[3]", "value": 5, "unit": "%"},
      {"measurement": "Activity", "setting": "[4]", "value": 92.7, "unit": "%"},
      {"measurement": "Activity", "setting": "[5]", "value": 92.5, "unit": "%"},
      {"measurement": "Activity", "setting": "[6]", "value": 75.8, "unit": "%"},
      {"measurement": "Activity", "setting": "[7]", "value": 101, "unit": "%"},
      {"measurement": "Activity", "setting": "[8]", "value": 77.3, "unit": "%"},
      {"measurement": "Activity", "setting": "[9]", "value": 91.6, "unit": "%"}
    ]},
    {"smiles": "NC1=C(c2nc3ccccc3[nH]2)C(=O)CN1c1ccc(F)cc1", "values": [
      {"measurement": "pIC50", "setting": "[1]", "value": 4.57}
    ]}
  ]
}
